pEC50, pIC50: −log10 of the molar value.
What was measured:
[1] = Selectivity index, ratio of CC50 for human MT4 cells to EC50 for HIV-2 ROD infected in human MT4 cells; type: toxicity, cell-based; settings: read-out: Ratio CC50/EC50
Procedure, shortened: (§1)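 MT-4 cells are seeded at 6 × 10⁵ cells/mL. Serial fivefold compound dilutions go into two triplicate series, one mock-infected and one virus-infected. After 5 days, viability is read by MTT reduction to formazan, with absorbance at 540 and 690 nm. EC50 comes from infected wells and CC50 from mock-infected wells. SI = CC50/EC50.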

[2] = Selectivity index, ratio of CC50 for human MT4 cells to EC50 for HIV-1 RES056 harboring reverse transcriptase K103N/Y181C double mutant infected in human MT4 cells; type: toxicity, cell-based; settings: read-out: Ratio CC50/EC50; procedure, shortened: as §1
[3] = test system: Human immunodeficiency virus 1; experiment: Antiviral activity against HIV-1 RES056 harboring reverse transcriptase K103N/Y181C double mutant infected in human MT4 cells assessed as protection against virus-induced cytopathogenicity after 5 days by MTT assay; type: functional, organism-based; settings: Human immunodeficiency virus 1, RES056, MT4, 120 h; procedure, shortened: as §1
[4] = Selectivity index, ratio of CC50 for human MT4 cells to EC50 for wild type HIV-1 3B infected in human MT4 cells; type: toxicity, cell-based; settings: read-out: Ratio CC50/EC50
Procedure, shortened: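 HIV-1 IIIB is added at 100–300 CCID50 per well to MT-4 cells seeded at 6 × 10⁵ cells/mL. Fivefold serial compound dilutions are run in triplicate, with a parallel mock-infected series for cytotoxicity. MTT viability is read at 540 and 690 nm after 5 days. SI = CC50 (mock-infected) / EC50 (infected).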

[5] = test system: Human immunodeficiency virus 1; experiment: Antiviral activity against wild type HIV-1 3B infected in human MT4 cells assessed as protection against virus-induced cytopathogenicity after 5 days by MTT assay; type: functional, organism-based; settings: Human immunodeficiency virus 1, 3B, MT4, 120 h
Procedure, shortened: (§2)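 Compounds added at the start as 10× stocks to triplicate wells, then serially diluted fivefold. Virus stock at […] CCID50 was added to MT-4 cells resuspended at 6 × 10⁵ cells/mL. Viability was read by MTT reduction to formazan five days post-infection, with absorbance measured at 540 and 690 nm. EC50 is the concentration protecting against virus-induced cytopathicity.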

[6] = test system: Human immunodeficiency virus 2; experiment: Antiviral activity against HIV-2 ROD infected in human MT4 cells assessed as protection against virus-induced cytopathogenicity after 5 days by MTT assay; type: functional, organism-based; settings: Human immunodeficiency virus 2, ISOLATE ROD, MT4, 120 h; procedure, shortened: as §2
[7] = Cytotoxicity against human MT4 cells assessed as growth inhibition after 5 days by MTT assay; type: cell-based
Procedure, shortened: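 Mock-infected MT-4 cells (6 × 10⁵ cells/mL) were run in parallel triplicate wells with serial fivefold compound dilutions added from 10× stocks and culture medium instead of virus. Viability was measured by MTT at day 5, reading absorbance at 540 and 690 nm.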

[8] = target: Human immunodeficiency virus type 1 reverse transcriptase (Human immunodeficiency virus 1, UniProt Q72547); experiment: Inhibition of wild type HIV-1 reverse transcriptase using […] as template/primer assessed as inhibition of biotin-dUTP incorporation after 1 hr by microtiter plate ELISA reader analysis

Structure (SMILES)	selectivity ratio [1]	selectivity ratio [2]	pEC50 [3]	selectivity ratio [4]	pEC50 [5]	pEC50 [6]	CC50 at 120 h [7]	pIC50 [8]
Cc1cc(Br)cc(C)c1Oc1cc(Nc2ccc(C#N)cc2)ncc1[N+](=O)[O-]	< 1	< 1	< 4.91	45	6.57	< 4.91	12.3 µM	
N#Cc1ccc(Nc2cc(Oc3c(Cl)cccc3Cl)c([N+](=O)[O-])cn2)cc1	< 1	< 1	< 4.56	44	6.21	< 4.56	27.7 µM	
N#Cc1ccc(Nc2cc(Oc3c(Cl)cc([N+](=O)[O-])cc3Cl)c([N+](=O)[O-])cn2)cc1	< 1	< 1	< 4.58	2	4.77	< 4.58	26.5 µM	
CC(C)Nc1cccnc1N1CCN(C(=O)c2cc3cc(NS(C)(=O)=O)ccc3[nH]2)CC1 [DELAVIRDINE]		< 1	< 4.44	> 71	6.29		> 36.2 µM	
Cc1ccc(Nc2cc(Oc3c(C)cc(C#N)cc3C)c([N+](=O)[O-])cn2)cc1	< 1	< 1	< 3.68	< 1	< 3.68	< 3.68	207 µM	
Cc1cc(C#N)cc(C)c1Oc1cc(Nc2ccc([N+](=O)[O-])cc2)ncc1[N+](=O)[O-]	< 1	< 1	< 3.85	200	6.14	< 3.85	141 µM	
Cc1cc(Cl)cc(C)c1Oc1cc(Nc2ccc(C#N)cc2)ncc1[N+](=O)[O-]	< 1	< 1	< 4.96	70	6.80	< 4.96	11.1 µM	
Cc1cccc(C)c1Nc1cc(Nc2ccc(C#N)cc2)ncc1[N+](=O)[O-]	< 1	< 1	< 4.89	< 1	< 4.89	< 4.89	12.8 µM	
Cc1cc(C)c(Oc2cc(Nc3ccc(C#N)cc3)ncc2[N+](=O)[O-])c(C)c1	< 1	< 1	< 4.16	1250	7.25	< 4.16	69.9 µM	5.16
Cc1cc(C#N)cc(C)c1Oc1cc(Nc2ccc(C#N)cc2)ncc1[N+](=O)[O-]	< 1	< 1	< 4.44	339	6.96	< 4.44	36.1 µM	5.07
O=C1Nc2ccc(Cl)cc2[C@@](C#CC2CC2)(C(F)(F)F)O1 [EFAVIRENZ]		> 21	6.49	> 1110	8.24		> 6.34 µM	
N#Cc1ccc(Nc2cc(Oc3c(Cl)cc(Cl)cc3Cl)c([N+](=O)[O-])cn2)cc1	< 1	< 1	< 4.79	97	6.77	< 4.79	16.2 µM	
N#Cc1ccc(Nc2cc(Oc3c(F)cc(F)cc3F)c([N+](=O)[O-])cn2)cc1	< 1	< 1	< 5.45	5	6.14	< 5.45	3.54 µM	
N#Cc1ccc(Nc2cc(Nc3c(F)cc(Br)cc3Br)c([N+](=O)[O-])cn2)cc1	< 1	< 1	< 3.83	49	5.52	< 3.83	149 µM	
N#Cc1ccc(Nc2cc(Oc3c(Br)cc(Br)cc3Br)c([N+](=O)[O-])cn2)cc1	< 1	< 1	< 5.13	65	6.96	< 5.13	7.49 µM	
Cc1ccnc2c1NC(=O)c1cccnc1N2C1CC1 [NEVIRAPINE]			5.39				> 15 µM	
Cc1cccc(C)c1Oc1cc(Nc2ccc(C#N)cc2)ncc1[N+](=O)[O-]	< 1	< 1	< 3.90	214	6.24	< 3.90	126 µM	
COc1cccc(OC)c1Oc1cc(Nc2ccc(C#N)cc2)ncc1[N+](=O)[O-]	< 1	< 1	< 3.50	74	5.37	< 3.50	319 µM	
Cc1cc(Br)c(Oc2cc(Nc3ccc(C#N)cc3)ncc2[N+](=O)[O-])c(Br)c1	< 1	< 1	< 4.63	691	7.47	< 4.63	23.6 µM	4.98
Cc1cn([C@H]2C[C@H](N=[N+]=[N-])[C@@H](CO)O2)c(=O)[nH]c1=O [ZIDOVUDINE]	> 7720	> 5960	7.80	> 12500		7.92	> 93.5 µM	
Cc1cc(Br)c(Nc2cc(Nc3ccc(C#N)cc3)ncc2[N+](=O)[O-])c(Br)c1	< 1	< 1	< 3.78	43	5.41	< 3.78	167 µM	
Cc1cc(C)c(Nc2cc(Nc3ccc(C#N)cc3)ncc2[N+](=O)[O-])c(C)c1	< 1	< 1	< 3.58	9	4.52	< 3.58	262 µM	
